PABP polyA inh = PABP-poly(A) binding inhibition; P11940; PABP-poly(A) RNA binding, fluorescence polarization; calls only at 35 µM; 290,000 tested, 1% active; AID 2014;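 note: calls also rest on retests at 20 µM and on dose response follow-up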
Target sequence (P11940 whole entry, looked up): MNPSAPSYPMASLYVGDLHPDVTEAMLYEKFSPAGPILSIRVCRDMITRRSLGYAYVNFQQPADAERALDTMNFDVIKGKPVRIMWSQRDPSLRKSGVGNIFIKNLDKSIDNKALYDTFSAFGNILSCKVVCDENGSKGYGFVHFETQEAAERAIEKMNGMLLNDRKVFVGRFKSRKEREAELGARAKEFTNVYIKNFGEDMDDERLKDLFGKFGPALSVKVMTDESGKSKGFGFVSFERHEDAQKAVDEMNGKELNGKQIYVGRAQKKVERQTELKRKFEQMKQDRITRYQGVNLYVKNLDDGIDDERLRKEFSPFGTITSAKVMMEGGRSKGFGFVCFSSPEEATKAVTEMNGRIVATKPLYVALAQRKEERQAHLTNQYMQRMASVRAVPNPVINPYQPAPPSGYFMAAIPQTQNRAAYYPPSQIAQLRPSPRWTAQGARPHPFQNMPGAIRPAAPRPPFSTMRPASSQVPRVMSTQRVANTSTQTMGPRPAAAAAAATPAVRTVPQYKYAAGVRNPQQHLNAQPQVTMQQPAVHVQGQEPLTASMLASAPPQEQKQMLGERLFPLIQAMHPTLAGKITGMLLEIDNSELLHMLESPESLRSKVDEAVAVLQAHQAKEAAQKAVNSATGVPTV
eIF4H inh = inhibitors of RNA binding by human eIF4H | 290,000 tested, 0.94% active | inhibition, % at 35 µM | eIF4H fluorescence polarization binding assay | Q15056 | AID 2012;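 note: calls also rest on retests at 20 µM and on dose response follow-up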
IMP-1 inhibitor = inhibitors of Pseudomonas aeruginosa IMP-1 metallo-beta-lactamase; purified IMP-1, nitrocefin hydrolysis, epi-absorbance fluorescence; inhibition, % at 5.6 µM; 290,000 tested, 0.45% active;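 active = inhibition above the mean plus 3 SD of all compounds in the same screening run, cut at about 4.5% in these data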;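 note: 0% = IMP-1 with DMSO and 100% = DMSO wells lacking enzyme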
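System – purified recombinant IMP-1 beta-lactamase · Input – IMP-1 dispensed at 0.2 nM · Timing – 15 min preincubation plus 25 min reaction at 25 °C · Signal – Epi-absorbance fluorescence, 480 nm excitation, 530 nm emission · Measure – percent IMP-1 inhibition derived from blank-referenced optical density · Controls – Enzyme-plus-DMSO low control, enzyme-free DMSO high control · Replication – singlicate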
PABP1 MLLE inh = inhibitors of microRNA-mediated deadenylation, human PABP1 MLLE binding | P11940 | GST-MLLE / FITC-PAM2 fluorescence polarization | inhibition, % at 20 µM | 360,000 tested, 0.36% active; in the data active = inhibition above about 35%, passing the limit was not always enough;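 note: plate controls were DMSO wells with GST-MLLE for no effect and wells lacking GST-MLLE protein for full effect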
VIM-2 inhibitor = blocks Pseudomonas aeruginosa VIM-2 metallo-beta-lactamase. purified VIM-2, nitrocefin hydrolysis, epi-absorbance fluorescence. inhibition, % at 5.6 µM. 290,000 tested, 0.89% active. AID 1527;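 active = inhibition above the mean of all tested compounds plus 3 SD, cutoff set per screening run, cut at about 7.5% in these data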;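 note: red hydrolysis product quenches plate fluorescence so inhibitors raise well fluorescence; 0% = enzyme with DMSO and 100% = DMSO without enzyme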
* = called active by the depositor; i = inactive; ? = inconclusive; . = no result shown; + = active, no number. Hits are enriched below; roughly 2.2% of the tested compounds scored in any of these assays. Unless noted, the rule behind the calls is not given here.

SMILES	PABP polyA inh	eIF4H inh	IMP-1 inhibitor	PABP1 MLLE inh	VIM-2 inhibitor
O=C(N/N=C/c1ccoc1)c1cc(O)cc(O)c1	+	96*	-2	-7	-4
Cc1cc(Cl)ccc1OCCCC(=O)OCC(=O)c1c(N)n(C)c(=O)n(C)c1=O	i	-9	-3	2	-3
COc1ccc(-c2cc(C(=O)N3CCN(c4ncccn4)CC3)c3ccccc3n2)c(OC)c1	i	-11	-1	22	1
COc1ccc2nc(N3C(=O)CC(C(C)c4ccccc4)C3=O)sc2c1 (stereo unspecified)	i	-9	7.9*	-1	4
C/C(=N\Nc1cc(N2CCOCC2)ncn1)c1ccc(O)cc1	i	1	-18	4	0
Cc1c(O)c(CN(C)C)cc2c1oc(=O)c1ccccc12	i	1	-1	10	11*
Brc1cccc(-c2nc3c4ccccc4ccn3c2Cc2ccccc2)c1	.	.	.	2	.
Cc1ccc(OCCCCn2cnc3ccccc32)c(C)c1	i	-5	6.6*	4	-2
O=C(NCc1ccco1)c1ccc([N+](=O)[O-])o1	+	89*	-3	8	0
COc1ccc(-c2ccc(CCC(=O)O)n2CC(C)C)cc1	i	12	7.1*	-9	2
FC(F)(F)c1cc(-c2ccccc2)nc2nc(N3CCOCC3)sc12	i	-5	-3	5	-1
COc1ccccc1/C=C1\SC(=S)N(Nc2nc(C)cc(C)n2)C1=O	i	20	-3	2	-1
CC(=O)Nc1ccc(NC(=O)c2ccco2)cc1	i	-5	-3	11	-3
Cc1ccc(-c2ccc(CN3C(C)C(=O)N(Cc4cn(Cc5ccco5)nn4)CCS3(=O)=O)cc2)c(C)c1 (stereo unspecified)	.	.	.	-17	.
Cn1cccc1C(=O)NCc1ccccn1	.	.	.	5	.
CC(C)CC(C(=O)Nc1oc(-c2ccco2)c(-c2ccco2)c1C#N)N1C(=O)c2ccccc2C1=O (stereo unspecified)	+	82*	-4	-14	-3
COc1ccccc1/C=c1\sc2nc(-c3ccco3)nn2c1=O	+	90*	-3	-3	-2
CCN(CC(=O)NCc1ccc(Cl)cc1)C(=O)NCc1ccc(Cl)cc1	i	-14	1	-2	-3
CC1=C(C(=O)N(C(C)C)C(C)C)CC(CC(=O)NC2CC2)C(=O)N1CCCN1CCCC1=O (stereo unspecified)	.	.	.	-1	.
O=C(CN1C(=O)/C(=C/c2ccco2)SC1=S)Nc1ccc(C(=O)O)c(O)c1	+	92*	7.2*	-41	-2
COCc1cc(=O)n2[nH]c(-c3ccsc3-n3c(C)ccc3C)cc2n1	+	80*	-2	-34	-2
COCCN(C(=O)Cn1c(C(F)(F)F)nc2ccccc21)c1c(N)n(Cc2ccccc2)c(=O)[nH]c1=O	i	-18	-3	-14	-2
O=C(O)c1cc(O)c2c(c1)C(=O)c1cc(O)cc(O)c1C2=O	+	90*	-2	-9	-2
Cc1cccc(NC(=O)CN2C(=O)S/C(=C\c3cccn3-c3cccc(C(=O)O)c3)C2=O)c1	i	71	-2	-1	-3
CN(C)/C=N/c1sc2c(c1C(N)=O)CCCC2	i	-5	-3	-4	0
SMILES	PABP polyA inh	eIF4H inh	IMP-1 inhibitor	PABP1 MLLE inh	VIM-2 inhibitor
CN1CCN(c2ccc(CNC(=O)c3cccc4c(-c5ccc(F)c(F)c5)coc34)cc2)CC1	.	.	.	0	.
O=C(COc1ccccc1CNCc1ccccc1)Nc1ccccc1	i	-8	-3	0	-2
O=C(O)c1cccc(N2C(=O)c3cccc4cccc(c34)C2=O)c1	i	-5	-4	12	-1
O=C(/C=C/c1ccco1)NC(=S)Nc1ccc(Cl)cn1	+	71	-5	-30	-2
NC(=S)N=Nc1c(O)[nH]c2c(Cl)cc(Cl)cc12	.	.	.	45*	.
Cc1ccc(Nc2cc(C)nn2-c2nc(C)cc(C)n2)cc1	i	-14	-7	-1	7.8*
O=C(O)C(c1ccccc1)N1C(=O)c2ccccc2C1=O (stereo unspecified)	i	-4	-6	6	3
